Data as given in paper PMC2647857 (Journal of the American Chemical Society, 2009).
Values joined by “and” are separate entries in the source; they are usually repeats but may differ in a detail not shown here. Equal values may be shown once. Read-outs that look alike come from different tables or passages of the source.

How the values were obtained:
[1] = NO binding constant to Fe; parameters: species or system Rhodnius prolixus; conditions: pH 7.5
[2] = read-out: Kd for NO dissociation, Fe(III), cited from earlier work
[3] = Spectroelectrochemical midpoint potential, ligand-free; assay type: physicochemical, Rhodnius prolixus; conditions: for ΔEm = Em(mutant)−Em(standard) / Em: ligand-free
[4] = Spectroelectrochemical midpoint potential of the NO complex; assay type: physicochemical, Rhodnius prolixus; conditions: for ΔpHΔ(Em,NO) = ΔEm,NO(pH7.5) − ΔEm,NO(pH5.5) / ΔEm,NO = Em(mutant)−Em(standard) / Em,NO: NO bound
Method in brief: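 Spectroelectrochemistry of ~0.05 mM E. coli-expressed protein in 0.1 M sodium phosphate or acetate at pH 5.5, 6.5 and 7.5, 27 ± 1 °C. SNAP supplied NO at a level fully complexing both oxidation states. Ag/AgCl reference ([…] mV vs SHE). Absorbance versus applied potential fit to Nernst equation; pH dependence and mutant−standard differences derived.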

[5] = Imidazole binding constant to Fe; parameters: species or system Rhodnius prolixus
[6] = ligand-free, cited from earlier work
[7] = NO bound, cited from earlier work
[8] = Histamine binding constant to Fe; parameters: species or system Rhodnius prolixus; conditions: pH 7.5
NP1-E55Q = NP1-E55Q (Rhodnius prolixus, UniProt Q26239, E78Q); assay: biochemical; assay type: binding
Sequence of NP1-E55Q (Q26239 24-207 E78Q): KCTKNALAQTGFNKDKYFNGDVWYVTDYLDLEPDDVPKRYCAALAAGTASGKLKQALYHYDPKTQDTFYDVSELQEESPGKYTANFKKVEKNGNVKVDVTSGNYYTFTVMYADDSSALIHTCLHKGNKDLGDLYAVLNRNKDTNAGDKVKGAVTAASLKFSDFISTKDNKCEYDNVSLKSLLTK

Compound	ΔEm = Em(mutant)−Em(standard) ([3]; pH 5.5) [mV]	Em ([3]; pH 5.5, 27 °C) [mV vs. SHE]	ΔEm = Em(mutant)−Em(standard) ([3]; pH 7.5) [mV]	Em ([3]; pH 7.5, 27 °C) [mV vs. SHE]	ΔpHΔ(Em,NO) = ΔEm,NO(pH7.5) − ΔEm,NO(pH5.5) [4] [mV]	ΔEm,NO = Em(mutant)−Em(standard) ([4]; pH 5.5)	Em,NO ([4]; pH 5.5, 27 °C) [mV vs. SHE]	ΔEm,NO = Em(mutant)−Em(standard) ([4]; pH 7.5)	Em,NO ([4]; pH 7.5, 27 °C) [mV vs. SHE]	ΔEm,NO = Em(mutant)−Em(standard) ([4]; pH 6.5) [mV]	Em,NO ([4]; pH 6.5, 27 °C) [mV vs. SHE]	ΔEm = Em(mutant)−Em(standard) ([3]; pH 6.5) [mV]	Em ([3]; pH 6.5, 27 °C) [mV vs. SHE]	further results
NP2–M0D1: recombinant wild-type nitrophorin 2 expressed with the N-terminal methionine present	–	–	–	–	–	–	–	–	–	–	–	–	–	NO formation constant Kf, Fe(III) form [1]: 2e+08 M⁻¹; Kd ([1]; read-out: NO dissociation constant Kd, Fe(III) form): 5 nM; Kd ([2]; pH 5.5 ref 19): 1 nM; Kd ([2]; pH 7.5 ref 19): 20 nM
NP2-D1A,E124A: site-directed mutant of NP2-D1A, E124 replaced by Ala	125±4	−193±4	7±4	−318±2	−2±6	4±5 mV	52±5	2±3 mV	−18±3	–	–	–	–	increase in imidazole binding constant ([5]; at both pH values (5.5 and 7.5)): 0.7 log units
NP2-D1A: D1A mutant of NP2 with M0 cleaved during expression, used as standard	–	–	–	–	–	–	–	–	–	–	–	–	–	decrease of NO-bound Em between pH 5.5 and 7.5 ([4]; NO complex): 68 mV; pH dependence of Em, negative shift ([4]; NO complex, pH 5.5–7.5 range): 34 mV/pH unit; Em ([6]; pH 5.5, 27 °C ref 20): −318±1 mV vs. SHE; Em ([6]; pH 6.5, 27 °C ref 20): −327±6 mV vs. SHE; Em ([6]; pH 7.5, 27 °C ref 20): −325±3 mV vs. SHE; Em,NO ([7]; pH 5.5, 27 °C ref 20): 48±1 mV vs. SHE; Em,NO ([7]; pH 6.5, 27 °C ref 20): 10±1 mV vs. SHE; Em,NO ([7]; pH 7.5, 27 °C ref 20): −20±1 mV vs. SHE
NP2-D1A,D128A: site-directed mutant of NP2-D1A, D128 replaced by Ala	7±4	−311±4	−57±4	−382±3	38±4	−16±4 mV	32±3	22±2 mV	2±1	−8±2	2±1	–	–	–
NP2-D1A,K127A: site-directed mutant of NP2-D1A, K127 replaced by Ala	−9±5	−327±5	−54±4	−379±2	27±5	−27±3 mV	21±2	–	−20±4	−4±2	6±2	−2±6	−329±3	midpoint potential more negative with respect to NP2-D1A ([3]; pH 7.5, absence of NO): 54 mV
NP2-D1A,D89A: site-directed mutant of NP2-D1A, D89 replaced by Ala	34±3	−284±3	5±4	−320±3	33±3	3 mV and 3±2 mV	–	37 mV and 37±2 mV	17±2	9±2	19±1	23±7	−304±4	–
NP2-D1A,D99A: site-directed mutant of NP2-D1A, D99 replaced by Ala	14±4	−304±4	−12±5	−337±4	21±2	−10±2 mV	38±1	11±2 mV	−9±1	−1±3	9±2	13±6	−314±1	–
NP2-D1A,E100A: site-directed mutant of NP2-D1A, E100 replaced by Ala	6±6	−312±6	−32±6	−357±5	24±3	−5±2 mV	43±2	19±2 mV	0±1	−5±2	5±1	17±7	−310±3	larger histamine binding constant than standard [8]: 0.7 log units
NP2-D1A,D29A: site-directed mutant of NP2-D1A, D29 replaced by Ala	−17±3	−334±3	12±3	−313±1	50±3	−28±2 mV	20±1	22±2 mV	2±1	26±2	36±1	19±6	−308±3	binding constant of imidazole larger than that of histamine ([5]; pH 7.5): 1.3 log units
NP2-D1A,E53Q: site-directed mutant of NP2-D1A, buried E53 replaced by Gln	–	–	10±4	−316±3	64±4	40±3 mV	88±3	104 mV and 104±3 mV	84±2	95±2	105±1	–	–	–
c1c[nH]cn1 [imidazole, imidazole (ImH)]	–	–	–	–	–	–	–	–	–	–	–	–	–	Kd (NP1-E55Q): 200 nM
NP2-D1A,D36A: site-directed mutant of NP2-D1A, D36 replaced by Ala	25±4	−293±3	18±5	−307±4	39±5	−12±4 mV	36±4	28±3 mV	8±2	20±2	30±2	11±7	−315±4	–
NP2-D1A,D31A: site-directed mutant of NP2-D1A, D31 replaced by Ala	−55±6	−373±6	−41±4	−366±3	22±3	−10±2 mV	38±2	12±3 mV	−8±2	−3±2	7±2	−45±9	−372±8	–
